Columns and labels:
[1] = melting temperature; fluorescence melt of hairpins on a sequencing array, two-state fit, raised by 9.35 °C to match UV melts; settings: sodium 0.088 M
Outline: (§1)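 Cy3 signals were normalised both to pre-quench Cy3 and to control constructs. They came from library hairpins carrying annealed Cy3 and quencher oligos on a sequenced MiSeq flow cell, imaged in 50 mM Na-HEPES pH 8.0, 25 mM NaCl, in 2.5 °C steps up to 60 °C. Bootstrapped two-state fits gave melting temperature and folding enthalpy, and four replicates were combined by inverse variance. Fitted temperatures were then raised by 9.35 °C to match UV melts.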

[2] = folding enthalpy; higher = less favourable; fluorescence melt of hairpins on a sequencing array, two-state fit; settings: sodium 0.088 M
Outline: as §1

Row | Sequence | Tm [1] | folding enthalpy [2]
1 | GACAACGAAAGTTAAGTC ((((((....)))..))) | 33.2 °C | -14.7 kcal/mol
2 | GTGCAGGGAAACCTGTGC (..((((....))))..) | 44.6 °C | -21.6 kcal/mol
3 | GTAAGCGAAAGCTTTAC ((((((....))).))) | 42 °C | -12.9 kcal/mol
4 | GTTCGGGGAAACTCGGAC ((.((.(....).)).)) | 39 °C | -25.6 kcal/mol
5 | GGTTTACGAAAGTACACC (((.(((....))).))) | 45.2 °C | -28.3 kcal/mol
6 | GCAATCGGAAACGATCGC ((.((((....)))).)) | 47.2 °C | -36.4 kcal/mol
7 | GGTCTCGAAAGAGCCACC ((((((....)))..))) | 43.3 °C | -14.8 kcal/mol
8 | GCAGGGCGAAAGCCAAGC ((..(((....)))..)) | 53.4 °C | -17.2 kcal/mol
9 | GAGAACCGAAAGGTACTC (((.(((....))).))) | 50.7 °C | -34.9 kcal/mol
10 | GATCTTATTAAGATC ((((((...)))))) | 45 °C | -34 kcal/mol
11 | GACTGGGGAAACCTGGTC (((..((....))..))) | 38.9 °C | -34.9 kcal/mol
12 | GTCTCGGGAAACCGAGGC (.(((((....))))).) | 57.6 °C | -29 kcal/mol
13 | GTGCGTCGAAAGACTCAC (((.(((....))).))) | 49.6 °C | -40.2 kcal/mol
14 | GTAACACGAAAGTGTAC (((.(((....)))))) | 42.8 °C | -14 kcal/mol
15 | GAGTAACGAAAGTTCTC (((.(((....)))))) | 37.1 °C | -21.9 kcal/mol
16 | GCGAATCGAAAGATCGC (((.(((....)))))) | 57.3 °C | -31.2 kcal/mol
17 | GACCGTGGAAACACGACC (..((((....))))..) | 28 °C | -10.8 kcal/mol
18 | GGCCTAGGAAACTGGGTC (.((.((....)).)).) | 40.9 °C | -28.5 kcal/mol
19 | GGAGTCGAAAGACCCTCC ((((((....)))..))) | 48 °C | -16.7 kcal/mol
20 | GTTGCGGGAAACTGCAAC (((((.(....).))))) | 56.2 °C | -38.5 kcal/mol
21 | GGCATAGAAATATGCC ((((((....)))))) | 55.4 °C | -42.2 kcal/mol
22 | GGCGGAGGAAACTCCACC ((.((((....)))).)) | 48.9 °C | -33.6 kcal/mol
23 | GCGGATGGCCGC ((((....)))) | 54.6 °C | -21 kcal/mol

Reference: the array DNA melting data of Ke et al. (doi:10.1101/2024.01.08.574731)
